Most compounds without a hit are left out; they make up all but 3.6% or so of the library.
ATG4B inh: inhibitors of human ATG4B cysteine protease. Q9Y4P1. ATG4B cleavage of LC3-PLA2, NBD-HPC fluorescence, 1 h. inhibition, % at 8.33 µM. 340,000 compounds, 0.51% hits; in the data active means inhibition above about 40%
NadD inh: blocks S. aureus nicotinate mononucleotide adenylyltransferase; inhibition, % at 20 µM; 360,000 compounds, 0.78% hits; purified NadD enzyme, colorimetric absorbance read-out; in the data active means inhibition above about 26%
SENP1 inh: blocks the human SENP1 SUMO protease catalytic domain; inhibition, % at 10 µM; AID 624204; Q9P0U3; 360,000 compounds, 0.21% hits; recombinant SENP1 catalytic domain, CyPet-SUMO1-YPet FRET cleavage;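 active means inhibition at least 30% at 10 µM, raw YFP signal under a set limit, fluorescence ratio 0.5 to 1.5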;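 further: 0% = enzyme with DMSO and 100% = no enzyme wells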
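System: Recombinant human SENP1 catalytic domain, His6-tagged | Incubation: Enzyme reaction for 50 min at room temperature, dark | Medium: Tris pH 8 with BME, BSA, NP40 and catalase | Also added: 25 nM SUMO1 FRET substrate | Compound: 10 µM single point, 0.5% DMSO | Measured by: FRET fluorescence in CFP and YFP emission channels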
UCH37 DUB inh: blocks the human deubiquitinase UCH37 | purified proteasome/UCH37, Ub-AMC cleavage fluorescence | inhibition, % (no concentration beside the values) | 330,000 compounds, 0.33% hits | AID 588478;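 active means mean inhibition over replicate wells above about 20%, limit read from the data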;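 further: 0% = compound-free wells with enzyme and 100% = wells lacking proteasome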
Target sequence (Q9Y5K5 whole entry, looked up): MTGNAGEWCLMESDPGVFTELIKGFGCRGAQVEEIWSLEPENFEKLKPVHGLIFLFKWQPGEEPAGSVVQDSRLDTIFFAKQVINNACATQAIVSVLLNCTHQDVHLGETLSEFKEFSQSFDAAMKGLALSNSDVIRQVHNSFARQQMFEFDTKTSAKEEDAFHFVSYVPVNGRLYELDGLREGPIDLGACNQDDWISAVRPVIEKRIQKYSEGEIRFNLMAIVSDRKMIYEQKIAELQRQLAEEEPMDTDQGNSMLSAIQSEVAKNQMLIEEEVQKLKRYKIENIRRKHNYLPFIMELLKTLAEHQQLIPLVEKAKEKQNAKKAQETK
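Material: human UCH37 enzyme supplied as purified proteasome complex. Measure: % inhibition of Ub-AMC cleavage fluorescence. Medium: pH 7.4 Tris-HCl (50 mM) with ovalbumin, ATP-MgCl2, DTT. Times: 30 min preincubation with enzyme, 25 min cleavage at room temperature. Detection: AMC fluorescence intensity at 355/460 nm.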
GRIN3A LBD mod: NR3A (human) ligand-binding domain modulation; Tm shift relative to glycine control, % at 25 µM; 340,000 compounds, 2.5% hits; NR3A LBD differential scanning fluorimetry, Tm shift; 0% = protein alone, 100% = glycine-bound protein;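 active means melting temperature shift of at least 10% of the positive control shift, at one fixed dose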
Active calls of the source: *; x = no result given.

SMILES	ATG4B inh	NadD inh	SENP1 inh	UCH37 DUB inh	GRIN3A LBD mod
CC(/C=C1\SC(=S)N(NC(=O)c2ccc(C)cc2)C1=O)=C\c1ccccc1	1	30*	-4	8	3
Cc1c(NC(=O)CSc2ccc(Cl)cc2)cccc1-c1nc2cc(Cl)ccc2o1	5	0	1	x	18*
COc1ccc(CCCC(=O)NN=Cc2ccc(C)cc2)cc1	x	x	x	3	x
COc1ccccc1C=NOCC(=O)NCc1ccc2c(c1)OCO2	x	x	x	5	x
CC(=NNC(=O)C1CC1)c1ccc(Cl)cc1	x	x	x	3	x
COc1ccc(/C=C(\C#N)C(=O)Nc2cccc3ncccc23)cc1OC	5	0	-109	5	0
O=C(Oc1ccc(-c2csnn2)cc1)c1cccs1	6	-2	8	5	29*
CC(=NNC(=O)c1cccnc1)c1ccc(C)c([N+](=O)[O-])c1	x	x	x	6	x
Cc1ccc(Cn2c(=O)sc3ccccc3c2=O)cc1	-3	-6	0	3	11*
CN(C)S(=O)(=O)c1ccc(-c2csc(NN=Cc3ccco3)n2)cc1	x	x	x	2	x
COc1cc2oc(=O)cc(-c3cccc(-c4ccc(C(F)(F)F)cc4)c3)c2c(OC)c1OC	-4	0	1	-6	17*
CCOc1cc(C=NO)ccc1OCC(=O)Nc1cccc(C)c1	x	x	x	0	x
Cn1c(=O)c2[nH]c(N=NN3CCCCC3)nc2n(C)c1=O	-4	-3	-1	22*	6
CCN(CC)S(=O)(=O)c1cccc(C(=O)NN=Cc2ccccn2)c1	x	x	x	1	x
COC(=O)NN=Cc1cn(Cc2c(Cl)cccc2Cl)c2ccccc12	x	x	x	4	x
Oc1cccc(C=NNc2cccc3cccnc23)c1	x	x	x	-8	x
N#CCC(=O)Nc1ccc(C(=O)OCC(=O)NC(=O)Nc2ccc3c(c2)OCCO3)cc1	-50	25	-20	-2	3
O=C(O)CCCn1c(O)c(C=C2N=c3ccccc3=N2)sc1=S	-4	-4	-15	9	1
CC(C)(C)c1ccc(-c2cc(-c3ccccc3O)[nH]n2)cc1	4	0	1	0	19*
O=C(Nc1nnc(Cc2ccccc2F)s1)c1ccccc1Cl	20	-4	2	x	0
O=C(N/N=C/c1ccsc1)c1c[nH]c2ccccc12	-8	-2	1	x	31*
O=C(CN1CCN(Cc2ccccc2)CC1)c1ccc(Br)cc1	-3	-2	-1	2	11*
COC(=O)c1nnn(-c2nonc2N)c1CN1CCc2ccccc21	-7	1	-8	2	-11
Cc1ccc2nc(/C(C#N)=C\c3ccc(N4CCCCC4)c([N+](=O)[O-])c3)[nH]c2c1	-3	39*	-77	12	-1

Screening results: PubChem BioAssay, several laboratories
